# Pf gametocyte – late stage P. falciparum gametocyte viability inhibitors, primary screen, ATP luminescence, HTS. P. falciparum stage V gametocytes, 24 h. hit rate 0.065% among 150,000. AID 743093, 2013. inhibition, % at 10.9 µM;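 active = inhibition above the mean plus 3 SD of compounds within the control limits, set per campaign, cut at about 38% in these data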
# TNAP inh no acc – human TNAP enzyme inhibitors, primary screen, biochemical, luminescent, no phosphate acceptor, uHTS. Alkaline phosphatase, tissue-nonspecific isozyme (Homo sapiens), P05186. purified TNAP, CDP-star luminescence, 30 min. inhibition, % at 20 µM. hit rate 0.26% among 200,000. AID 1012, 2008;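 active = tissue-nonspecific alkaline phosphatase inhibition above about 50% at 20 µM in the single-dose screen, limit read from the data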
# Target sequence (P05186 whole entry, looked up): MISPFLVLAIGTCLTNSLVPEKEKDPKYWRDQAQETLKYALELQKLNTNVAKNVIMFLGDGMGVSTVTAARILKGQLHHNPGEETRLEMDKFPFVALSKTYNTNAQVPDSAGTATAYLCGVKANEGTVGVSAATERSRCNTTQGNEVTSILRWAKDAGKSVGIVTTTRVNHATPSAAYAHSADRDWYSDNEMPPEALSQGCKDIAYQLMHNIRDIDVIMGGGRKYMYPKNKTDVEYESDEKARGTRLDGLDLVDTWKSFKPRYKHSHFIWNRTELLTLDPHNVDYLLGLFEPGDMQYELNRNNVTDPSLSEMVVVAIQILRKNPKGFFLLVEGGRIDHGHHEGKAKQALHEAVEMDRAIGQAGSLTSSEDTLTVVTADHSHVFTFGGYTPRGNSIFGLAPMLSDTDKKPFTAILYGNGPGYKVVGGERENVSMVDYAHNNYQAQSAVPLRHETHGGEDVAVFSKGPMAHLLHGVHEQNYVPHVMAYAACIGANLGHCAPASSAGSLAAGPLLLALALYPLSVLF
# TNAP inh hiacc – human TNAP enzyme inhibitors, primary screen, biochemical, luminescent, high phosphate acceptor level, uHTS; Alkaline phosphatase, tissue-nonspecific isozyme (Homo sapiens), P05186; hit rate 0.03% among 200,000; AID 1135, 2008; inhibition, % at 20 µM; purified TNAP, CDP-star luminescence, 1 M DEA;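 active = over 50% inhibition of tissue-nonspecific alkaline phosphatase at 20 µM in the single-dose screen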
# Efa HMGR inh – inhibitors of E. faecalis class II HMGR, primary screen, biochemical, Enterococcus faecalis. hit rate 0.41% among 190,000. inhibition, % at 10 µM. HMG-CoA reductase (Enterococcus faecalis, mvaE). purified E. faecalis HMGR, NADPH absorbance 340 nm kinetic;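 active = inhibition above a set limit, the median over all tested compounds plus 3 SD, cut at about 9.5% in these data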;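 note: enzyme runs in reverse so mevalonate oxidation gives rising NADPH absorbance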
# Furin inh – human furin inhibitors, primary screen, biochemical, fluorescence intensity; P09958; purified furin, fluorogenic substrate cleavage; inhibition, % at 20 µM or 30 µM; hit rate 0.061% among 220,000; AID 463115, 2010; in the data active = inhibition above about 25%
# TNAP act hiacc – TNAP activators at high phosphate acceptor level, primary screen, biochemical, luminescence, uHTS | Alkaline phosphatase, tissue-nonspecific isozyme (Homo sapiens), P05186 | purified TNAP, CDP-star luminescence, 1 M DEA, 30 min; active compounds read high; 0 = EDTA background, 1 = DMSO-only activity | activation factor at 20 µM | 200,000 tested, under 10 active;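 active = activation factor at least 2 at 20 µM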
#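 Measured by: Luminescent substrate turnover signal | Test system: Human TNAP | Input: TNAP 1/800 final | Dosing: 20 µM single point | Schedule: 30 min, room temperature | Controls: EDTA wells as negative control, DMSO wells as positive control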
# A number is an active result; n = inactive; x = not tested or not shown. The list is not random: actives were taken first. Their share in the collection is about 0.68%.
SMILES,Pf gametocyte,TNAP inh no acc,TNAP inh hiacc,Efa HMGR inh,Furin inh,TNAP act hiacc
COc1ccc(Nc2cc(Cl)nc(N)n2)cc1,n,n,n,10.9,n,n
O=C(Nc1ccc2c(c1)C(=O)N(c1ccccc1)C2=O)C1CCCO1 (centres undefined),n,n,n,12,n,n
CCOC(=O)[C@H]1[C@H]2COc3cc(OC)ccc3[C@@H]2N2C(=O)c3ccc(C)cc3NC(=O)[C@@]12C,38.9,x,x,x,x,x
Nc1n[nH]c(-c2ccc(Br)cc2)c1Cl,x,81.1,n,n,n,n
Cc1ccc(C)c(OCCCC(C)(C)C(=O)O)c1,x,n,n,9.6,n,n
Cn1c(NC(=O)c2cccnc2)nc2ccccc21,x,68.7,n,n,n,n
C=CCn1cnc2c(nnn2-c2ccc(Cl)cc2)c1=O,x,n,n,15.6,n,n
O=C(CSc1ncn[nH]1)NCCC(c1ccccc1)c1ccccc1,x,54.8,50.9,n,n,n
COC(=O)CNC(=O)c1cc(OC)cc(OC)c1,n,n,n,18,n,n
COc1ccc(OC)c(C(=O)CSc2nccc(-c3ccc(Br)cc3)n2)c1,x,n,n,n,n,n
Cc1cccc(N(CC(=O)NCc2ccco2)C(=O)CCC(=O)Nc2nccs2)c1,n,n,n,n,n,n
CC(C)(C)N(CC#CCC1(O)c2ccccc2-c2ccccc21)CCO,n,n,n,n,n,n
CCc1nc(N)c(C#N)c(-c2ccccc2OC)c1C,n,n,n,n,n,n
O=C(O)C1CCC(CNCc2ccccc2Cl)CC1 (centres undefined),x,n,n,n,n,n
COc1cc(/C=C2\CC/C(=C\c3cc(OC)c(O)c(OC)c3)C2=O)cc(OC)c1O,n,61.1,57.3,n,n,n
CCOC(=O)[C@H]1[C@H]2COc3cc(OC)ccc3[C@@H]2N2C(=O)c3cc(C)ccc3NC(=O)[C@@]12C,n,x,x,x,x,x
N/C(=N\OC(=O)CCn1cccc(C(F)(F)F)c1=O)c1ccc(Cl)cc1,n,x,x,x,n,x
O=C(COC(=O)c1ccc[nH]c1=O)NCC1CCCO1 (centres undefined),n,n,n,n,30.3,n
CC[n+]1c(C)n(-c2ccccc2)c2ccc(C(=O)OC)cc21,n,n,n,16.0,n,n
Cn1c(OCc2cccnc2)nc2c1c(=O)n(Cc1ccc(Br)cc1)c(=O)n2C,n,n,n,14.4,n,n
COc1ccc(Nc2cc(C)nc(N)n2)cc1,x,x,x,x,n,x
OC(COc1ccc(CNCc2cccnc2)cc1)CN1CCc2ccccc2C1 (centres undefined),n,n,n,n,n,n
O=C(Nc1cnc2ccccc2c1)c1cccnc1,x,n,n,n,n,n
CC(=O)Nc1cccc(/C(C)=N/NC(=O)c2ccc(CN3CCOCC3)cc2)c1,n,n,n,n,n,n
CC(C)OCCCNC(=O)C(C)Oc1ccccc1 (centres undefined),x,n,n,n,n,n
SMILES,Pf gametocyte,TNAP inh no acc,TNAP inh hiacc,Efa HMGR inh,Furin inh,TNAP act hiacc
Cc1ccc(NC(=O)COC(=O)CN2C(=O)NC(C)(C)C2=O)cc1S(=O)(=O)N1CCOCC1,n,n,n,9.7,n,n
CC12CCC(C(=O)Nc3ccccc3Cl)(C(Br)C1=O)C2(C)C (centres undefined),n,n,n,n,n,n
COc1ccc(N2CCN(C(CNC(=O)C(=O)NCCc3c[nH]c4ccccc34)c3ccco3)CC2)cc1 (centres undefined),x,n,n,n,n,n
CC1CCCN(S(=O)(=O)c2ccc(NC(=O)CCN3C(=O)c4ccccc4C3=O)cc2)C1 (centres undefined),x,n,n,n,n,n
C=CCSc1n[nH]c(-c2ccc(OC)cc2)n1,n,80.0,n,n,n,n
Cc1ccc(CNC(=O)C2CCN(S(=O)(=O)N3CCCCC3)CC2)cc1,40.1,n,n,n,n,n
COc1ccc(N2CCN(C(=O)Cn3cnc4c(cnn4-c4ccc(C)cc4)c3=O)CC2)cc1,x,n,n,n,n,n

# Compound activity as filed in PubChem BioAssay.
